Test [1] is filed under the species Rattus norvegicus. In words: Cytoprotective effect against hypoxia-induced Sprague-Dawley rat NRVM assessed as increase in cell viability pretreated for 12 hrs before hypoxia induction at 1 umol/L measured after 5 hrs by MTT assay relative to control. The format is functional. A digest of the protocol:
(§1)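 Neonatal rat ventricular myocytes were obtained by trypsin digestion, preplated for 2 h, then seeded at 1 × 10⁶ cells/ml in DMEM with 10% FBS, penicillin/streptomycin and 5-bromo-deoxyuridine at 37 °C, 5% CO₂. After 48 h they were given compound for 12 h, then 5 h hypoxia. Viability was read by MTT and damage by LDH leakage; means SE.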
A general note: Tetrazolium assays rely on reduction of a dye to a coloured formazan, in cell work by metabolically active cells.

Test [2] is filed under the species Rattus norvegicus. In words: Cytoprotective effect against hypoxia-induced Sprague-Dawley rat NRVM assessed as decrease in LDH leakage pretreated for 12 hrs before hypoxia induction at 1 umol/L relative to control. The format is functional. A digest of the protocol: as §1
In general terms: Release of lactate dehydrogenase indicates damage to the cell membrane.

For test [3], the species on record is Rattus norvegicus. Kind of test: Cytoprotective effect against hypoxia-induced Sprague-Dawley rat NRVM assessed as decrease in cellular damage pretreated for 12 hrs before hypoxia induction at 1 umol/L. The format is functional.
Test [4] is filed under the species Rattus norvegicus. Kind of test: Antioxidant activity against hypoxia-induced lipid peroxidation in Sprague-Dawley rat NRVM assessed as decrease in malondialdehyde content at 1 umol/l relative to hypoxia control. The format is functional.
The nature of test [5]: Antiapoptotic activity against hypoxia-induced Sprague-Dawley rat NRVM assessed as increase in bcl2 mRNA level at 1 umol/l by RT-PCR. It counts as functional.
Test [6] can be described thus: Antiapoptotic activity against hypoxia-induced Sprague-Dawley rat NRVM assessed as decrease in caspase 3 mRNA level at 1 umol/l by RT-PCR. It counts as functional.
Test [7] in a line: Antiapoptotic activity against hypoxia-induced Sprague-Dawley rat NRVM assessed as decrease in bax mRNA level at 1 umol/l by RT-PCR. The format is functional.
Test [8] can be described thus: Antiapoptotic activity against hypoxia-induced morphological changes in Sprague-Dawley rat NRVM assessed as decrease in nuclear condensation at 1 umol/l by Heochst dye relative to hypoxia induced control. It counts as functional. A digest of the protocol:
(§2)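 Cultured neonatal rat ventricular myocytes (trypsin-dissociated, 2 h preplating, DMEM/10% FBS with 5-bromo-deoxyuridine, 37 °C, 5% CO₂) were pretreated 12 h with compound after 48 h culture, then made hypoxic for 5 h. Nuclei were Hoechst-stained to score shrinkage and condensation.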

A short description of test [9]: Antiapoptotic activity against hypoxia-induced Sprague-Dawley rat NRVM assessed as decrease in bax protein level at 1 umol/l by Western blot analysis. The format is functional.
Test [10] can be described thus: Antiapoptotic activity against hypoxia-induced Sprague-Dawley rat NRVM assessed as increase in bcl2 protein level at 1 umol/l by Western blot analysis. The format is functional. In a few lines: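 Myocytes were pretreated 12 h, then made hypoxic for 5 h and lysed at the end of hypoxia. Lysates were spun at 10,000 r/min for 10 min and protein quantified by BCA. Samples were transferred to PVDF and blocked 2 h at RT in TBS with 5% skim milk. For bcl-2, blots were probed 1 h at RT with rabbit anti-rat polyclonal antibody in TBS-T.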
For orientation: A western blot detects proteins with antibodies after separation by electrophoresis.

Test [11] in a line: Antiapoptotic activity against hypoxia-induced morphological changes in Sprague-Dawley rat NRVM assessed as decrease in nuclei shrunk at 1 umol/l by Heochst dye relative to hypoxia induced control. The format is functional. A digest of the protocol: as §2
Test [12] relates to Rattus norvegicus. Kind of test: Cardioprotective effect in Sprague-Dawley rat myocardial infarction model assessed as decrease in serum malondialdehyde level at 15 to 60 mg/kg, ip treated 7 days before myocardial infarction surgery and after 2 days once daily. It counts as functional, organism-based. A digest of the protocol: (§3)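 Male Sprague-Dawley rats (230–250 g) were anaesthetised with chloral hydrate (60 mg/kg ip), intubated and ventilated, and the left coronary artery ligated; sham rats were not ligated. Drug at 15, 30 or 60 mg/kg ip was given once daily from 7 days before to 2 days after surgery. Serum LDH, CK, SOD and MDA were measured by diagnostic kit; means SE, n = 6, P < 0.05.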

For test [13], the system named is Rattus norvegicus. Kind of test: Cardioprotective effect in Sprague-Dawley rat myocardial infarction model assessed as increase in serum SOD level at 15 to 60 mg/kg, ip treated 7 days before myocardial infarction surgery and after 2 days once daily. The format is functional, organism-based. A digest of the protocol:
as §3

Test [14] has as its system Rattus norvegicus. Kind of test: Cardioprotective effect in Sprague-Dawley rat myocardial infarction model assessed as decrease in serum creatine kinase level at 15 to 60 mg/kg, ip treated 7 days before myocardial infarction surgery and after 2 days once daily. The format is functional, organism-based. A digest of the protocol: as §3
Test [15] has as its system Rattus norvegicus. In words: Cardioprotective effect in Sprague-Dawley rat myocardial infarction model assessed as decrease in infarct size at 30 mg/kg, ip treated 7 days before myocardial infarction surgery and after 2 days once daily by TTC staining. To be noted: Myocardium. Also on record: dose 30 mg/kg. The format is functional, organism-based. A digest of the protocol: (§4)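 Male Sprague-Dawley rats (230–250 g), anaesthetised with 7% chloral hydrate (60 mg/kg ip), intubated and ventilated; left coronary artery ligated (sham: no ligation). Five randomised groups: MI, sham, MI plus drug at 15, 30 or 60 mg/kg ip once daily. Hearts excised 2 days post-ligation, ventricles cut into five transverse slices, 1% TTC at 37 °C for 15 min; unstained area taken as infarct. Means SE.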

The test system of test [16] is Rattus norvegicus. Kind of test: Cardioprotective effect in Sprague-Dawley rat myocardial infarction model assessed as decrease in serum LDH level at 15 to 60 mg/kg, ip treated 7 days before myocardial infarction surgery and after 2 days once daily. It counts as functional, organism-based. In a few lines:
as §3

Test [17] relates to Rattus norvegicus. Kind of test: Cardioprotective effect in Sprague-Dawley rat myocardial infarction model assessed as decrease in infarct size at 60 mg/kg, ip treated 7 days before myocardial infarction surgery and after 2 days once daily by TTC staining. It counts as functional, organism-based. As to conditions: Myocardium. Details: dose 60 mg/kg. In a few lines: as §4
In test [18] the test system is Rattus norvegicus. In words: Cardioprotective effect in Sprague-Dawley rat myocardial infarction model assessed as decrease in infarct size at 15 mg/kg, ip treated 7 days before myocardial infarction surgery and after 2 days once daily by TTC staining. It counts as functional, organism-based. Details: dose 15 mg/kg. As to conditions: Myocardium. In a few lines:
as §4

Active and inactive are the calls of the source. The calls are words filed in the database; no cut-off is given here.

Regarding `COC(=O)C(Cc1ccc(OC(C)=O)c(OC(C)=O)c1)OC(C)=O` (racemic), the outcome in the test filed under Rattus norvegicus [1] and in the test filed under Rattus norvegicus [2] was Active.
In the case of `COC(=O)[C@@H](Cc1ccc2c(c1)OCO2)OC(C)=O`, the outcome in the test listed under Rattus norvegicus [3], in the test listed under Rattus norvegicus [1], in the test filed under Rattus norvegicus [2] and in the test listed under Rattus norvegicus [4] was Active.
For the molecule `COC(=O)[C@@H](Cc1ccc(OC(C)=O)c(OC(C)=O)c1)OC(C)=O`, the result (in the test listed under Rattus norvegicus [3]; in the test listed under Rattus norvegicus [1]; in test [5]; in test [6]; in [7]; in the test filed under Rattus norvegicus [2]) was Active. For the same molecule, the outcome (in [8]; in [9]; in [10]; in test [11]; in the test filed under Rattus norvegicus [4]) was Active.
As to `COC(=O)C(Cc1ccc2c(c1)OCO2)OC(C)=O` (racemic), the outcome in the test filed under Rattus norvegicus [1] and in the test listed under Rattus norvegicus [2] was Active.
For `CC(=O)O/C(=C\c1ccc(O)c(O)c1)C(=O)O`, the outcome (in the test on Rattus norvegicus [12]; in the test listed under Rattus norvegicus [1]; in the test on Rattus norvegicus [13]; in test [5]; in test [6]; in test [7]) was Active. Besides, the result (with Rattus norvegicus [14]; in the test filed under Rattus norvegicus [2]; in the test with Rattus norvegicus [16]; in test [8]; in test [9]; in the test on Rattus norvegicus [17]) was Active. Also, the result (in test [10]; in [11]; in the test filed under Rattus norvegicus [4]) was Active. For the same molecule, the outcome in the test with Rattus norvegicus [15] and in the test on Rattus norvegicus [18] was inactive.

For the origin of these results see ChEMBL document CHEMBL1151860, “Asymmetric synthesis and biological evaluation of Danshensu derivatives as anti-myocardial ischemia drug candidates” (Bioorg Med Chem, 2009).
